What was measured:
Assay type in all cases: biochemical
[1] = molecular target: T1, recombinant purified enzyme 15-LOX-1 (Homo sapiens, UniProt P16050); assay: ABPP two-step labeling of recombinant purified 15-LOX-1; conditions: 10 min incubation with inhibitor, then 2 min with probe N144
T1 sequence (P16050 1-662): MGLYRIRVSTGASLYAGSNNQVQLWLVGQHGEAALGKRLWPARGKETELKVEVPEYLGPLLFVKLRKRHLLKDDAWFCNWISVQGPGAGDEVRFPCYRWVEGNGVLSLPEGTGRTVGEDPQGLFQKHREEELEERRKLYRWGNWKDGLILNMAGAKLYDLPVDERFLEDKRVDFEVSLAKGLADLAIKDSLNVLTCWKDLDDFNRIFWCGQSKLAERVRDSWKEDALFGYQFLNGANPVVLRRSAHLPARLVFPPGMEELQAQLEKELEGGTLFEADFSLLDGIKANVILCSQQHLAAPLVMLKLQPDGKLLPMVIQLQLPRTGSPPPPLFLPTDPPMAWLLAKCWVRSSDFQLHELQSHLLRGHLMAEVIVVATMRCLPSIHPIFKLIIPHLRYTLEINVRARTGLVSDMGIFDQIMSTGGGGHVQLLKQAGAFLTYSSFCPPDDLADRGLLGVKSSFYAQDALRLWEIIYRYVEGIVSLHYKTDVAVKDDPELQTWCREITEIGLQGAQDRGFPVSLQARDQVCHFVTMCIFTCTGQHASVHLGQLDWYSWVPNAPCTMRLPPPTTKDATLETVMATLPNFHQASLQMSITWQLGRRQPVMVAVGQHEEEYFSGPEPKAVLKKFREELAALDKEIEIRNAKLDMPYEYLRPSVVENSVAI
How it was run: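 Recombinant purified human 15-LOX-1 preincubated 10 min with a reversible 15-LOX-1 inhibitor or a 5-LOX inhibitor as control. Then 2 min with an alkene-tagged bis-alkyne probe. Biotinyl phenyl boronic acid was attached to the terminal alkene by oxidative Heck reaction. Equal enzyme amounts were run on Western blot and detected by HRP-streptavidin luminescence, alongside Coomassie staining and no-probe controls.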

[2] = molecular target: T2, endogenous 15-LOX-1 in HeLa cell lysate (Homo sapiens, UniProt P16050); assay: Activity-based labeling in HeLa cell lysate; conditions: inhibitor 90 μM; bands also characterized by the 15-LOX-1 antibody
T2 sequence (P16050 1-662): T1 sequence (P16050 1-662)
How it was run: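 HeLa cell lysate: endogenous enzyme preincubated with inhibitors at 90 μM, then labeled with an alkene-tagged bis-alkyne probe. Biotinylation by oxidative Heck reaction with biotinyl phenyl boronic acid. Blots were first probed with 15-LOX antibody, then stripped and developed with HRP-conjugated streptavidin by on-blot luminescence. Included no-probe controls.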

[3] = molecular target: T3, 15-LOX-1 in tissue lysates from different mice organs (Mus musculus, UniProt P39654); assay: Activity-based labeling in mouse tissue lysates; conditions: inhibitor 90 μM, three characteristic bands
T3 sequence (P39654 1-663): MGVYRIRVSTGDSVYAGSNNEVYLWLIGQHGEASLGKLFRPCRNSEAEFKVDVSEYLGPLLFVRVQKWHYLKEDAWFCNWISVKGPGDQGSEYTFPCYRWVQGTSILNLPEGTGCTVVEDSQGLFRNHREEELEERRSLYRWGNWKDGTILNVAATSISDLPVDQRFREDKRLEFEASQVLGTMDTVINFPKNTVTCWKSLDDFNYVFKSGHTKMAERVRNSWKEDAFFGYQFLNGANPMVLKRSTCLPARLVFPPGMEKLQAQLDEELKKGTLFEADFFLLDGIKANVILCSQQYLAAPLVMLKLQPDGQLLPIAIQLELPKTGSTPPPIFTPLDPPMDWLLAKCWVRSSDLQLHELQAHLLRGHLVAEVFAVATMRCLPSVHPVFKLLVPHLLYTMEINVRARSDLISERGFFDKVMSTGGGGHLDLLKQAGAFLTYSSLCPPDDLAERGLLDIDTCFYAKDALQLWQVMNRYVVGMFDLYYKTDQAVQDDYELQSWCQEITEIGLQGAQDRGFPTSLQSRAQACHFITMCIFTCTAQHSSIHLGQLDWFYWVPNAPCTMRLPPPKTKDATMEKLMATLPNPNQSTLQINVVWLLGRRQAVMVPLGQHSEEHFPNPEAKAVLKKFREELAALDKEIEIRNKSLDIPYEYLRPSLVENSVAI
How it was run: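 Mouse heart tissue lysate: endogenous enzyme preincubated with inhibitors at 90 μM, then labeled with an alkene-tagged bis-alkyne probe. The probe was biotinylated by oxidative Heck coupling with biotinyl phenyl boronic acid. Labeled proteins were detected on blot with HRP-conjugated streptavidin luminescence.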

| effect of inhibitor pre-incubation on N144 labeling of recombinant 15-LOX-1 [1] | effect of inhibitor on N144 labeling in HeLa cell lysates [2] | effect of inhibitor on N144 labeling in mouse heart lysate [3] | SMILES |
| --- | --- | --- | --- |
| labeling was clearly inhibited | decrease of the labeling | reduced labeling | c1ccc2c(c1)SCc1c-2[nH]c2ccccc12 [PD-146176] |
| did not affect the labeling | – | – | CC(c1cc2ccccc2s1)N(O)C(N)=O (stereo not shown) [Zileuton] |

— publication PMC5218545 (Angewandte Chemie (International ed. in English), 2016)
